Fewer inactive variants are shown than the library holds.
B1: tRNA (parent)
chain: GUUCCGUUGGCGUAAUGGUAACGCGUCUCCCUCCUAAGGAGAAGACUGCGGGUUCGAGUCCCGUACGGAACG

Variants of: B1
Assay: yeast fitness relative to wild type (ratio to wild type); higher = fitter; tRNA-Arg(CCU), competitive growth, 37 C, YPD
Outline: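 Amplicons of the tRNA-Arg(CCU) gene were sequenced, 100-nucleotide paired-end, from the start population and from each end population of a pooled yeast competition. The competition, in six parallel replicates, lasted 24 hours in YPD at 37°C. Fitness relative to wild type was calculated from changes in genotype frequencies. Genotypes had to have ≥ 100 starting reads, and estimates < 0.5 were set to 0.5.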

Going from C11U C31G A70U to C11U C30A, the yeast fitness rises from 0.598 to 0.823.

C11G A42U C66G G67U and C11A G25C C29U cannot be ordered by yeast fitness: at most 0.5 for the first, at most 0.5 for the second.

Compared with C11G C24G C27U C55U, C11G A15G U26G C66U is lower in yeast fitness: 0.55 for the first, at most 0.5 for the second.

C11G C24G C49U and C11G A37C A42G C66G G68U cannot be ordered by yeast fitness: at most 0.5 for the first, at most 0.5 for the second.

First: C11G A15U A65C
Second: C11G C30A G44C G52C U64G
The yeast fitness of the first is higher: 0.544 for the first, at most 0.5 for the second.

C11G U16A C22U A45U and C11G A15U U16C C24G A40G C62U A70C cannot be ordered by yeast fitness: at most 0.5 for the first, at most 0.5 for the second.

First: C11U A42G G51U A57U
Second: C11G C29U C34U C62A C66U
The yeast fitness of the first is lower: at most 0.5 for the first, 0.565 for the second.

C11U A21C A42G C49U A69C A70G and C11G C27G A42C A45C cannot be ordered by yeast fitness: at most 0.5 for the first, at most 0.5 for the second.

First: C11G U26A
Second: C11G C24A G48C U54G C55U C66U
The yeast fitness of the first is higher: 0.583 for the first, at most 0.5 for the second.

First: C11G C30A
Second: C11U C24G C33A A42G
The yeast fitness of the first is higher: 0.588 for the first, at most 0.5 for the second.

Compared with C11A G50A, C11G A15C is lower in yeast fitness: 0.651 for the first, 0.528 for the second.

First: C11G G12A G41C C66A G67C
Second: C11U A20C C29G
The yeast fitness of the first is higher: 0.596 for the first, 0.568 for the second.

Compared with C11U C22U C66U A70C, C11U A37G is higher in yeast fitness: at most 0.5 for the first, 0.896 for the second.

C11G A42U A65G C66G G68A and C11A U19A C29A U32A U54C C55G C60G A70U cannot be ordered by yeast fitness: at most 0.5 for the first, at most 0.5 for the second.

First: C11U A14C C30G A40G C49A G68A
Second: C11G C24U C55G
The yeast fitness of the first is higher: 0.537 for the first, at most 0.5 for the second.

First: C11G C22U U53C G68C
Second: C11G U47A G52A G58C G63C C66G
The yeast fitness of the first is lower: 0.521 for the first, 0.664 for the second.

Going from C11U A45C G52C C61U to C11A G48A U54A, the yeast fitness rises from at most 0.5 to 0.584.

First: C11U C29G A37C A42U A57G G67A
Second: C11A U53A G67A
The yeast fitness of the first is higher: 0.566 for the first, at most 0.5 for the second.

C11G A57U C66U and C11U A14G U16G C24G U26C U47G G50C C66A cannot be ordered by yeast fitness: at most 0.5 for the first, at most 0.5 for the second.

Compared with C11G U28C U54C G58A, C11G C49A G67C is lower in yeast fitness: 0.53 for the first, at most 0.5 for the second.

Going from C11A U16C G18C U35C A45C A57C G68C to C11U C30U G52C, the yeast fitness falls from 0.515 to at most 0.5.

First: C11U C24A A42G A57U U64A A69U
Second: C11A U19G A36G C66U
The yeast fitness of the first is higher: 0.505 for the first, at most 0.5 for the second.

C11G U28A A65U A69U and C11G A14G G17A A37G G48C C62U C66G A70G cannot be ordered by yeast fitness: at most 0.5 for the first, at most 0.5 for the second.

Compared with C11U A45G U53C, C11G U32A A37C G39A A43G U54C C62G is lower in yeast fitness: 0.637 for the first, at most 0.5 for the second.

C11G C27U C33U A65C G67A and C11U C27G A43U G63A cannot be ordered by yeast fitness: at most 0.5 for the first, at most 0.5 for the second.

Going from C11A G17A to C11G G12C A20C C24G A37G G68A A69C, the yeast fitness falls from 0.579 to at most 0.5.

Compared with C11G U35C A43C G52C U54A, C11U C29U is higher in yeast fitness: 0.644 for the first, 0.738 for the second.

First: C11U C29G
Second: C11U A69C
The yeast fitness of the first is lower: 0.687 for the first, 0.905 for the second.

C11U A15G C24G C27G C31U G41C C49U and C11A G38U C66A cannot be ordered by yeast fitness: at most 0.5 for the first, at most 0.5 for the second.

C11U A45U C61G A65C and C11G U54C C62U cannot be ordered by yeast fitness: at most 0.5 for the first, at most 0.5 for the second.

Compared with C11G C34U C55G, C11U C22U A65U A69U is lower in yeast fitness: 0.689 for the first, at most 0.5 for the second.

C11U A20G A36C C49G C61G C62G and C11U C31U C61U A69U cannot be ordered by yeast fitness: at most 0.5 for the first, at most 0.5 for the second.

First: C11A U53C
Second: C11A U53A
The yeast fitness of the first is lower: 0.556 for the first, 0.59 for the second.

Going from C11U A15G A65C to C11G A14G A15U G23C U53A C62U, the yeast fitness falls from 0.713 to at most 0.5.

C11G G17C C34A A43C G56C and C11U A21C A36G cannot be ordered by yeast fitness: at most 0.5 for the first, at most 0.5 for the second.

C11A C61G and C11G A21C G56A cannot be ordered by yeast fitness: at most 0.5 for the first, at most 0.5 for the second.

First: C11G U47A G48A
Second: C11A U19G A36G U54C U64C G67A
The yeast fitness of the first is higher: 0.58 for the first, at most 0.5 for the second.

Compared with C11A U32C C49U, C11G C24U A45C C55U is lower in yeast fitness: 0.606 for the first, at most 0.5 for the second.

C11U C30U C66A and C11G U35A C62A C66G cannot be ordered by yeast fitness: at most 0.5 for the first, at most 0.5 for the second.

C11G G12A C60U A70G and C11U C29U U59C cannot be ordered by yeast fitness: at most 0.5 for the first, at most 0.5 for the second.

Going from C11U A21C C22G U54C C62A to C11G U32C, the yeast fitness rises from at most 0.5 to 0.597.

C11G A21G A57G and C11A G17C A36G G41C U53C C61A G68A cannot be ordered by yeast fitness: at most 0.5 for the first, at most 0.5 for the second.

Compared with C11U A45U, C11U A45C is lower in yeast fitness: 0.951 for the first, 0.836 for the second.

C11G U16C C27G and C11G C61U G68A cannot be ordered by yeast fitness: at most 0.5 for the first, at most 0.5 for the second.

Compared with C11G C24U U28C C55G, C11U C27G A43C A57U is higher in yeast fitness: at most 0.5 for the first, 0.696 for the second.

First: C11G C24G C27A U28C A65U
Second: C11U A45G G52A
The yeast fitness of the first is lower: 0.533 for the first, 0.63 for the second.

First: C11U A45G G52C
Second: C11U A14G A65U G68A
The yeast fitness of the first is lower: at most 0.5 for the first, 0.617 for the second.

Going from C11U A20U to C11A G39C C62U, the yeast fitness falls from 0.75 to at most 0.5.

First: C11G C31U C33U
Second: C11G G17A A37U A70G
The yeast fitness of the first is higher: 0.509 for the first, at most 0.5 for the second.

Going from C11U A15C to C11G G25A A45C, the yeast fitness falls from 0.595 to at most 0.5.

Going from C11G C24U G67A to C11G G48A C49G, the yeast fitness rises from at most 0.5 to 0.587.

First: C11U A14G G23A
Second: C11U C22G A70C
The yeast fitness of the first is lower: 0.504 for the first, 0.669 for the second.

Going from C11G A15C C24G C46A to C11A G12A G25A, the yeast fitness rises from 0.546 to 0.604.

C11U A42C A57C and C11G A15U C22U A42G cannot be ordered by yeast fitness: at most 0.5 for the first, at most 0.5 for the second.

First: C11G C29G C33U C46A C49G
Second: C11G U16C C27G C61U
The yeast fitness of the first is higher: 0.564 for the first, 0.545 for the second.

Compared with C11G C33U A36G C55U, C11G U16G G38C U54A C66A is higher in yeast fitness: at most 0.5 for the first, 0.648 for the second.

C11G C24G C27A U28C G67A and C11U C30G U35A C46U G51A G56A cannot be ordered by yeast fitness: at most 0.5 for the first, at most 0.5 for the second.

Going from C11G C29A A40U G52A to C11G C49U C61A, the yeast fitness rises from at most 0.5 to 0.582.

Compared with C11A U19A A42U A45C C55U A69C, C11U A57U C60G G68C is lower in yeast fitness: 0.538 for the first, at most 0.5 for the second.

C11G G12C A20G A43G A45C A69U and C11G C24G C30U A43U C60G A65C cannot be ordered by yeast fitness: at most 0.5 for the first, at most 0.5 for the second.

Compared with C11G C33A A42C, C11A G51A C66G is lower in yeast fitness: 0.7 for the first, at most 0.5 for the second.

Compared with C11U C31G C46A G63C A65U, C11U C27A U54G is lower in yeast fitness: 0.531 for the first, at most 0.5 for the second.

Going from C11U A21C A42G to C11G C30U A37C C46U, the yeast fitness rises from 0.523 to 0.664.

C11G C60G A65C and C11G G12A C22U G44A cannot be ordered by yeast fitness: at most 0.5 for the first, at most 0.5 for the second.

First: C11U A40G U47G
Second: C11G C22U C27U U47A G52C
The yeast fitness of the first is lower: at most 0.5 for the first, 0.67 for the second.

C11G U32G U54A U59A G67A and C11U A14U U19G cannot be ordered by yeast fitness: at most 0.5 for the first, at most 0.5 for the second.

Compared with C11G A14U U19A G25A C34U C60U G68A, C11G A14U C22A C29G C34A is lower in yeast fitness: 0.517 for the first, at most 0.5 for the second.

Compared with C11U C22G C27U C31G, C11U A45U A65U is higher in yeast fitness: at most 0.5 for the first, 0.82 for the second.

C11A U16A C29G A42C G51A and C11U A21G C24A C49U A65C cannot be ordered by yeast fitness: at most 0.5 for the first, at most 0.5 for the second.

C11A G17C A36G G41C A45G C49U and C11G C29G G38A G44A C46U C62A cannot be ordered by yeast fitness: at most 0.5 for the first, at most 0.5 for the second.

C11G A15U C31A A70C and C11U A15C U16C A21G cannot be ordered by yeast fitness: at most 0.5 for the first, at most 0.5 for the second.

Compared with C11U A20U C22A C66G, C11G C22G C66A A69U is higher in yeast fitness: at most 0.5 for the first, 0.533 for the second.

C11A U16C G18C A20G A45C A57C G68C and C11G U26C G67C A69C cannot be ordered by yeast fitness: at most 0.5 for the first, at most 0.5 for the second.

Compared with C11U A36U G39A, C11G U35A C66U is higher in yeast fitness: at most 0.5 for the first, 0.51 for the second.

C11G U16C C22U G68U and C11U A15C G17C C22U C34G cannot be ordered by yeast fitness: at most 0.5 for the first, at most 0.5 for the second.

C11A U47A A70C and C11U A20G G48A C55G A57U cannot be ordered by yeast fitness: at most 0.5 for the first, at most 0.5 for the second.

First: C11G A14U A43U G48A
Second: C11G C24U U35A
The yeast fitness of the first is lower: at most 0.5 for the first, 0.622 for the second.

Going from C11G C27U U28A to C11G A14U U59G, the yeast fitness falls from 0.537 to at most 0.5.

First: C11U A42G
Second: C11U A42C
The yeast fitness of the first is higher: 0.917 for the first, 0.91 for the second.

C11G A21U U26C U47C G68C and C11G G50U C62G cannot be ordered by yeast fitness: at most 0.5 for the first, at most 0.5 for the second.

Going from C11U A37G G48A to C11G C29U C34U G68C, the yeast fitness falls from 0.597 to at most 0.5.

Going from C11G G12A A42U C61A A65U to C11G A21U G68C, the yeast fitness falls from 0.528 to at most 0.5.

Going from C11U A20U U26C to C11U A15U C46U, the yeast fitness rises from at most 0.5 to 0.741.

C11G C46U C49A C55U A69U showed a yeast fitness of 0.536.

Source: the RNAGym collection of RNA variant scans (doi:10.1126/science.aae0568)
